Assays:
[1] = Apparent permeability from basolateral to apical side of MDCK cells expressing mdr1; format: ADME, cell-based, Canis lupus familiaris; conditions: dog
How it was run: (§1)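 Transit across MDCK-mdr1 monolayers, measured in both apical-to-basolateral and basolateral-to-apical directions. Reported as Papp (10^-6 cm/s), used to judge membrane permeability and P-gp efflux.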

[2] = biological target: T1, 5-hydroxytryptamine receptor 2C (Homo sapiens, UniProt P28335); assay: Displacement of [3H]mesulergine form human recombinant 5HT2C receptor expressed in mouse Swiss 3T3 cells by scintillation proximity assay; format: cell-based
T1 sequence (P28335 whole entry): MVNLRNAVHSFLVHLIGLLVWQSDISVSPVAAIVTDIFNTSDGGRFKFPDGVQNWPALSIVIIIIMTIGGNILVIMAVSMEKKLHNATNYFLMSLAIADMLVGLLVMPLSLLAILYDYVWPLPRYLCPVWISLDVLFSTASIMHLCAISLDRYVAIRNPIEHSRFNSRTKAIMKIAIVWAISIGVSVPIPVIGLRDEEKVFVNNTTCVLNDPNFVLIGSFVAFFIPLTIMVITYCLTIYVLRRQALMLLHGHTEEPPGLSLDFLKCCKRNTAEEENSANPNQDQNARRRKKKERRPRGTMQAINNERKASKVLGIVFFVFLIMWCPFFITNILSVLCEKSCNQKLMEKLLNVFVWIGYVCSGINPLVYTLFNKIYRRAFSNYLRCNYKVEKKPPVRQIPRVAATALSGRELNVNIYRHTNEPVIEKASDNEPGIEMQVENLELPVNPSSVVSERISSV
How it was run: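 Inhibition of [3H]-mesulergine binding to human 5-HT2C receptor, read by scintillation proximity assay. Used membrane preparations from recombinant Swiss 3T3 cells.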

[3] = biological target: T2, 5-hydroxytryptamine receptor 2B (Homo sapiens, UniProt P41595); assay: Agonist activity at human recombinant 5HT2B receptor at 10 uM by cell-based system; format: functional
How it was run: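 Agonist response measured in a recombinant cell-based system expressing human 5-HT2B. Values are % activation at 10 μM, geometric means of 2–4 experiments.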

[4] = biological target: T2, 5-hydroxytryptamine receptor 2B; assay: Agonist activity at human recombinant 5HT2B receptor by cell-based system; format: functional
How it was run: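 Agonist activity read in a recombinant cell-based system expressing the human 5-HT2B receptor, giving EC50 and Emax. Values are geometric means of 2–4 experiments.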

[5] = biological target: T3, 5-hydroxytryptamine receptor 2C (Homo sapiens) (UniProt P28335); assay: Agonist activity at human recombinant 5HT2C receptor expressed in CHOK1 cells assessed as calcium mobilization by FLIPR assay relative to serotonin; format: functional, cell-based; conditions: CHO-K1
T3 sequence (whole entry): T1 sequence (P28335 whole entry)
How it was run: (§2)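 Human 5-HT2C receptor expressed recombinantly in CHO-K1 cells. Agonist response was read as a fluorescence-based calcium mobilization signal on FLIPR, giving EC50 and Emax. Values are geometric means of 2–4 experiments.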

[6] = biological target: Voltage-gated inwardly rectifying potassium channel KCNH2 (Homo sapiens, UniProt Q12809); assay: Binding affinity to human ERG
[7] = biological target: T1, 5-hydroxytryptamine receptor 2C; assay: Agonist activity at human recombinant 5HT2C receptor expressed in CHOK1 cells assessed as calcium mobilization by FLIPR assay; format: functional, cell-based, CHO-K1; how it was run: as §2
[8] = Apparent permeability from apical to basolateral side of MDCK cells expressing mdr1; format: ADME, cell-based, Canis lupus familiaris; conditions: dog; how it was run: as §1
[9] = Distribution coefficient, log D at pH 7.4; format: physicochemical; conditions: octanol/water
[10] = biological target: T3, 5-hydroxytryptamine receptor 2C (Homo sapiens); assay: Agonist activity at human recombinant 5HT2C receptor expressed in CHOK1 cells assessed as calcium mobilization at 10 uM by FLIPR assay relative to serotonin; format: functional, cell-based; conditions: CHO-K1
How it was run: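 Fluorescent calcium mobilization read by FLIPR in recombinant CHO-K1 cells expressing human 5-HT2C receptor. Value is % activation at 10 μM, geometric mean of 2–4 experiments.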

Liver microsomes = assay: Metabolic stability in human liver microsomes assessed as intrinsic clearance; format: ADME, Microsome
How it was run: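 High-throughput incubation with human liver microsomes. Metabolic stability expressed as intrinsic clearance (μL/min/mg).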

T2 sequence (P41595 whole entry): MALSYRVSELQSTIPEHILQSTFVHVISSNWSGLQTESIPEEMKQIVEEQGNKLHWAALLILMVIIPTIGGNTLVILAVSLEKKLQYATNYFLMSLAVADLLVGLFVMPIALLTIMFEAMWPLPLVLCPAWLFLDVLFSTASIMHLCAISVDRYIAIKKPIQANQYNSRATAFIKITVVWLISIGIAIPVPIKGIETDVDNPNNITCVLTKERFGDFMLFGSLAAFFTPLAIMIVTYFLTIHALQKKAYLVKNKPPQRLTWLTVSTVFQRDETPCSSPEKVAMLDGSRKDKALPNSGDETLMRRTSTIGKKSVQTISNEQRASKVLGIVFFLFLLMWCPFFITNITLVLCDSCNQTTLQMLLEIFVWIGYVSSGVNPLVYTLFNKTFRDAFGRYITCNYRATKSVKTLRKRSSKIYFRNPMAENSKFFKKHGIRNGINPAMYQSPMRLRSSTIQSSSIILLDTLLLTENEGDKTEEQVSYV
Voltage-gated inwardly rectifying potassium channel KCNH2, sequence (Q12809 whole entry): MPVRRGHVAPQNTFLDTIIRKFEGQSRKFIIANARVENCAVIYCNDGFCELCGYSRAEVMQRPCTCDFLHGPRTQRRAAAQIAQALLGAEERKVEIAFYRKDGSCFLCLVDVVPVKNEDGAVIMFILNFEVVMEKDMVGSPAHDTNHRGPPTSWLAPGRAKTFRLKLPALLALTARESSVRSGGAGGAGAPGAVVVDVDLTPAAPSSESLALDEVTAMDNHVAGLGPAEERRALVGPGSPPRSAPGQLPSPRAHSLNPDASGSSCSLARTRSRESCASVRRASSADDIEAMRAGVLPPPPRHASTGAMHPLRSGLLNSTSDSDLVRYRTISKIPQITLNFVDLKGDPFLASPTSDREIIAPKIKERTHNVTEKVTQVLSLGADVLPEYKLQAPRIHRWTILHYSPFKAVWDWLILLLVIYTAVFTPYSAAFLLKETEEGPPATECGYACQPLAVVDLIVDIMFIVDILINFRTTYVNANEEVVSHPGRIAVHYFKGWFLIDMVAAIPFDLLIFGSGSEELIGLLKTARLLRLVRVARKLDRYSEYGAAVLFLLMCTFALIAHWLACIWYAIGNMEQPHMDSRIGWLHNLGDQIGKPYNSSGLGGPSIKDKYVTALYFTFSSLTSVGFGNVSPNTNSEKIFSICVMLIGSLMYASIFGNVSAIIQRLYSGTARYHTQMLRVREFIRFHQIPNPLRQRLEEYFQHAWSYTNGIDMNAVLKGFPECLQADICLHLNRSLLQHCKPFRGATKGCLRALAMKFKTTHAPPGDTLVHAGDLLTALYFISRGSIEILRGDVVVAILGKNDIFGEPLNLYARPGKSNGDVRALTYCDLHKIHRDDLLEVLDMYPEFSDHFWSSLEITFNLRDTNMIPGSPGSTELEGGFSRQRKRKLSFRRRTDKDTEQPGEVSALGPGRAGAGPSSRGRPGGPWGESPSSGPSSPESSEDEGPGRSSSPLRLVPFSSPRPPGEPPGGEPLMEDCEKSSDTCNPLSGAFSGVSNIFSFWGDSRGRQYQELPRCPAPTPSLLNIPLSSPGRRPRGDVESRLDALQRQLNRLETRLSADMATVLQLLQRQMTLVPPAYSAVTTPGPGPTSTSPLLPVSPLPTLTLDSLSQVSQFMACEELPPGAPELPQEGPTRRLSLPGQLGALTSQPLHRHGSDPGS

Structure (SMILES) | Papp B→A [1] | Ki [2] | Activity [3] | EC50 [4] | Emax [5] | Ki [6] | EC50 [7] | Papp A→B [8] | logD [9] | Emax [4] | Emax [10] | clearance (Liver microsomes)
CN(CC1COc2ccccc21)S(=O)(=O)c1ccc2c(c1)CCNCC2 (stereo not given) | 34 ×10⁻⁶ cm/s | 58 nM | < 10% | > 9940 nM | 74% | 2990 nM | 41 nM | 18 ×10⁻⁶ cm/s | 1 | – | – | –
O=S(=O)(c1ccc2c(c1)CCNCC2)N1CCC(Oc2ccccc2F)CC1 | – | 15 nM | – | > 9940 nM | 52% | – | 115 nM | – | – | – | – | –
CCCNS(=O)(=O)c1ccc2c(c1)CCNCC2 | – | 531 nM | – | 197 nM | 59% | – | 959 nM | – | – | 30% | – | –
CN(c1ccc2c(c1)CCNCC2)S(=O)(=O)c1ccccc1F | – | – | – | – | – | – | – | – | – | – | 10% | –
O=S(=O)(c1ccc2c(c1)CCNCC2)N1CCCC1 | – | 51 nM | – | 357 nM | 86% | – | 50 nM | – | – | 68% | – | –
CN(c1ccc2c(c1)CCNCC2)S(=O)(=O)Cc1ccc(F)cc1 | – | – | – | – | – | – | – | – | – | – | 20% | –
O=S(=O)(NCc1ccccc1Cl)c1ccc2c(c1)CCNCC2 | – | 30 nM | – | 802 nM | 48% | – | 46 nM | – | – | 19% | – | –
O=S(=O)(Nc1ccc2c(c1)CCNCC2)c1ccccc1F | – | – | – | – | – | – | – | – | – | – | 18% | –
O=S(=O)(c1ccccc1)c1ccc2c(c1)CCNCC2 | 25 ×10⁻⁶ cm/s | 6 nM | – | 18 nM | 71% | > 7200 nM | 9 nM | 21 ×10⁻⁶ cm/s | 0.5 | 61% | – | < 8 µL/min/mg
CN(c1ccccc1)S(=O)(=O)c1ccc2c(c1)CCNCC2 | – | 1200 nM | – | 478 nM | – | – | – | – | – | 46% | 23% | –
O=S(=O)(Nc1ccccc1F)c1ccc2c(c1)CCNCC2 | – | 133 nM | – | 75 nM | 47% | – | 197 nM | – | – | 41% | – | –
CN(C)S(=O)(=O)c1ccc2c(c1)CCNCC2 | – | 87 nM | – | 125 nM | 74% | – | 47 nM | – | – | 57% | – | –
CN(Cc1ccccc1)S(=O)(=O)c1ccc2c(c1)CCNCC2 | 33 ×10⁻⁶ cm/s | 10 nM | – | > 9940 nM | 40% | – | 94 nM | 29 ×10⁻⁶ cm/s | 1 | – | – | –
O=S(=O)(c1ccc2c(c1)CCNCC2)N1CC(Oc2cccc(Cl)c2)C1 | 20 ×10⁻⁶ cm/s | – | – | > 9940 nM | 82% | – | 12 nM | 12 ×10⁻⁶ cm/s | – | – | – | 9 µL/min/mg
O=S(=O)(Nc1ccccc1)c1ccc2c(c1)CCNCC2 | – | 382 nM | – | 69 nM | 38% | – | 697 nM | – | – | 50% | – | –
CN(CC1CC1)S(=O)(=O)c1ccc2c(c1)CCNCC2 | – | 7 nM | – | 17 nM | 88% | – | 71 nM | – | – | 50% | – | –
O=S(=O)(Nc1ccccc1Cl)c1ccc2c(c1)CCNCC2 | – | 156 nM | – | 478 nM | 38% | – | 857 nM | – | – | 16% | – | –

Structure (SMILES) | Papp B→A [1] | Ki [2] | Activity [3] | EC50 [4] | Emax [5] | Ki [6] | EC50 [7] | Papp A→B [8] | logD [9] | Emax [4] | Emax [10] | clearance (Liver microsomes)
COc1c(S(=O)(=O)N(C)Cc2ccccc2)ccc2c1CCNCC2 | – | – | – | – | – | – | – | – | – | – | < 10% | –
O=S(=O)(c1ccc2c(c1)CCNCC2)N1CCCCC1 | – | 9 nM | – | 34 nM | 66% | – | 84 nM | – | – | 89% | – | –
O=S(=O)(c1ccc(F)cc1)c1ccc2c(c1)CCNCC2 | – | – | – | 15 nM | 47% | – | 80 nM | – | – | 60% | – | –
O=S(=O)(c1cccc(F)c1)c1ccc2c(c1)CCNCC2 | – | – | – | 33 nM | 81% | – | 9 nM | – | – | 67% | – | –
O=S(=O)(Cc1ccc(F)cc1)Nc1ccc2c(c1)CCNCC2 | – | – | – | – | – | – | – | – | – | – | 10% | –
COc1cc(S(=O)(=O)N2CCC(Oc3ccccc3Cl)CC2)c(OC)c2c1CCNCC2 | – | – | – | – | 57% | – | 365 nM | – | – | – | – | –
O=S(=O)(c1ccc2c(c1)CCNCC2)N1CCC(Oc2ccccc2)CC1 | – | – | – | > 9940 nM | 59% | – | 508 nM | – | – | – | – | –
O=S(=O)(c1ccc2c(c1)CCNCC2)N1CC(Oc2ccc(Cl)cc2)C1 | – | – | – | > 9940 nM | 66% | 2090 nM | 28 nM | – | 1.6 | – | – | < 8 µL/min/mg
O=S(=O)(c1ccc2c(c1)CCNCC2)N1CCOCC1 | – | 196 nM | – | – | 55% | – | 186 nM | – | – | – | – | –
O=S(=O)(c1ccc2c(c1)CCNCC2)N1CC[C@H](Oc2ccccc2Cl)C1 | – | – | – | > 9940 nM | 47% | – | 31 nM | – | 1.3 | – | – | 34 µL/min/mg
O=S(=O)(NCC1CC1)c1ccc2c(c1)CCNCC2 | – | 235 nM | – | 103 nM | 47% | – | 631 nM | – | – | 47% | – | –
O=S(=O)(c1ccc2c(c1)CCNCC2)N1CCC(Oc2cccc(Cl)c2)CC1 | – | – | – | > 9940 nM | 71% | – | 273 nM | – | – | – | – | –
COc1c(S(=O)(=O)N2CCC(Oc3ccccc3Cl)CC2)ccc2c1CCNCC2 | – | – | – | – | – | – | – | – | – | – | < 10% | –
O=S(=O)(c1ccc2c(c1)CCNCC2)N1CC[C@@H](Oc2ccccc2Cl)C1 | 34 ×10⁻⁶ cm/s | – | – | > 9940 nM | 73% | – | 14 nM | 15 ×10⁻⁶ cm/s | 1.3 | – | – | 36 µL/min/mg
O=S(=O)(c1ccc2c(c1)CCNCC2)N1CC(Oc2ccccc2Cl)C1 | – | – | – | > 9940 nM | 76% | 3410 nM | 31 nM | – | 1.1 | – | – | –
COc1cc(S(=O)(=O)N(C)Cc2ccccc2)c(OC)c2c1CCNCC2 | – | – | – | > 9940 nM | 50% | – | 170 nM | – | – | – | – | –
O=S(=O)(c1ccc2c(c1)CCNCC2)c1ccccc1F | – | – | – | 18 nM | 70% | – | 7 nM | – | – | 66% | – | –
